Bioassay records (PubChem BioAssay)
Compounds with a hit are over-represented: about 3.9% of the library has one in this group of screens.
TAAR1 antag = human TAAR1 antagonism. 1.5% of 360,000 active. CHO RD-HGA16 TAAR1, Fluo-8 calcium fluorescence, antagonist. inhibition, % at 3 µM. Q96RJ0;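 active = inhibition above a per-plate cutoff, the mean inhibition of test compounds on that plate plus 3 SD, cut at about 49% in these data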
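Test system – hTAAR1-expressing CHO RD-HGA16 cells, Gα16-coupled · Reagent – β-PEA at EC80 concentration, post-compound challenge · Compound dosing – 3 µM, single point · Timing – 140 s kinetic read after compound, 140 s after agonist · Detection – Fluo-8 intracellular calcium dye fluorescence, real-time kinetic reads · Control set – DMSO and EC80 PEA controls · Repeats – n of 1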
TMEM16A inh = mouse TMEM16A channel inhibition, primary screen; HEK293 TMEM16A/YFP iodide influx fluorescence, ionomycin; Q8BHY3; 1.2% of 310,000 active; normalized B-score (activity score, 25-100; higher = stronger inhibition) at 10 µM;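 active = ratio plate-corrected score three or more library SD toward inhibition, starting fluorescence score within five deviations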;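 also: score derived from kinetic fluorescence span divided by baseline fluorescence per well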
Target sequence (Q8BHY3 whole entry, looked up): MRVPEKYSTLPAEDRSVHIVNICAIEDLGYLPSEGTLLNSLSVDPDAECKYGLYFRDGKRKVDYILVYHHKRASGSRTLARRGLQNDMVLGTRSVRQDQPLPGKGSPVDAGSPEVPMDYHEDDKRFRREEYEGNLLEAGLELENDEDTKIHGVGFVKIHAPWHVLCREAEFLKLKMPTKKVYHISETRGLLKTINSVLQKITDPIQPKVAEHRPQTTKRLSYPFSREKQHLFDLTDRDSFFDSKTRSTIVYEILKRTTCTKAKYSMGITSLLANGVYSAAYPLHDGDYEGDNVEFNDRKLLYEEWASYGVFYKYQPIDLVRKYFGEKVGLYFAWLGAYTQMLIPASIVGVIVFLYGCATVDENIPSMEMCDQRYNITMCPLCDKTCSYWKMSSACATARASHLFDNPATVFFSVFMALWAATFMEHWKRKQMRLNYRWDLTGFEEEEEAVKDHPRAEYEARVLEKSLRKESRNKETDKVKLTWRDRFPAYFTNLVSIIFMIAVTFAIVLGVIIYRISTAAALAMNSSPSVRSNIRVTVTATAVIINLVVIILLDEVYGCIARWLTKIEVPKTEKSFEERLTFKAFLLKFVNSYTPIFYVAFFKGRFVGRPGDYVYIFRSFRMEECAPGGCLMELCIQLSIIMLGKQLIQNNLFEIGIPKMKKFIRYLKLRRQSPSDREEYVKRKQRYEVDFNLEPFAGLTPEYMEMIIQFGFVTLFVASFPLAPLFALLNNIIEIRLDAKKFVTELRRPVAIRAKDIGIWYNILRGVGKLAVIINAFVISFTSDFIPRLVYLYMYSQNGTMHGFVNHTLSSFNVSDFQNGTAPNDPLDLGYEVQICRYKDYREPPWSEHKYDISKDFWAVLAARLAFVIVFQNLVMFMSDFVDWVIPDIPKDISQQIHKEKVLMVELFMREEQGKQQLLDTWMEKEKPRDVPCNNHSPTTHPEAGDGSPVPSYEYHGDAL
TMEM16A act = activates or potentiates the mouse TMEM16A chloride channel; HEK293 TMEM16A/YFP-H148Q/I152L, iodide quench fluorescence; active compounds read low; B-score at 10 µM; 0.3% of 340,000 active;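 active = fluorescence-ratio B-score plate-corrected deviation score at least 3 library SD below zero, with starting fluorescence score within 5 deviations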;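 also: channel opened by trigger with iodide after compound preincubation; score built on the fluorescence ratio of max minus min over baseline; more negative score means more quench and so TMEM16A activation or potentiation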
TAAR1 agonist = human TAAR1 agonism; 0.99% of 360,000 active; CHO RD-HGA16 TAAR1, Fluo-8 calcium fluorescence; vehicle wells 0%, saturating PEA agonist 100%; Q96RJ0; activation, % at 3 µM;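 active = activation above the mean activation of all test compounds in the run plus 3 SD, cut at about 38% in these data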
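Benchmarks: low control DMSO, high control PEA (EC100); System: CHO RD-HGA16 cells carrying human TAAR1 plus Gα16; Detection: Fluo-8 fluorescence, 5 s baseline then 140 s kinetic read; Schedule: 17-24 h plating, Fluo-8 75 min 37 °C, 30 min RT; Read-out basis: % activation from peak over basal fluorescence ratio, DMSO-to-PEA scaled.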
CRFR2-BP antag = antagonists of CRF-binding protein/CRF-R2 receptor complex. HEK293 CRF-R2/CRF-BP, CRF-induced calcium fluorescence. 0.59% of 350,000 active. inhibition, % at 11.8 µM. AID 588475;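 active = inhibition of the ligand-induced calcium signal above about 50% at the single tested concentration, limit read from the data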
CRFBP-R2 agonist = CRF-BP/CRF-R2 complex agonism. HEK293 CRF-R2/CRF-BP, calcium dye fluorescence (FLIPR); percent of saturating CRF peptide response. activation, % at 13.2 µM. 0.46% of 350,000 active;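 active = activation of at least 50%, plus an integration ratio under a set limit after plate pattern correction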
A number is an active result; - = inactive; . = no result given.

SMILES | TAAR1 antag | TMEM16A inh | TMEM16A act | TAAR1 agonist | CRFR2-BP antag | CRFBP-R2 agonist
Cc1cc(C(=O)Cn2cncn2)c(C)n1CCc1ccc(F)cc1 | - | - | - | - | - | -
Cn1ncc(Br)c1NC(=O)Nc1ccccc1 | . | - | - | . | - | -
CCCCCCn1c(=O)c(F)cn(Cc2ccc(OC)c([N+](=O)[O-])c2)c1=O | - | - | - | - | 59 | -
CC1(C)CC(=O)c2c(nc(SCC(=O)Nc3nsc(-c4ccccc4)n3)c(C#N)c2-c2ccccc2)C1 | - | - | - | - | - | -
CCN(CC(=O)N1CCCC1)S(=O)(=O)c1ccc2ccccc2c1 | - | - | - | - | - | -
CC(OC(=O)CCNS(=O)(=O)c1cccs1)C(=O)Nc1ccc(S(N)(=O)=O)cc1 (configuration not stated) | - | . | - | - | - | -
O=C(COCC(=O)Nc1cccc(C(F)(F)F)c1)Nc1cccc(C(F)(F)F)c1 | - | - | - | - | - | -
O=C(CC1SC(N2CCCC2)=NC1=O)Nc1ccc(C(=O)NCc2ccccc2F)cc1 (configuration not stated) | - | . | . | - | - | -
COc1ccc(CN2C(=O)[C@@H]3Cc4c([nH]c5ccccc45)C(C)(C)N3C2=O)cc1 | - | - | - | - | - | -
O=[N+]([O-])c1ccccc1C=NNC(=S)NN=Cc1ccccc1[N+](=O)[O-] | - | . | - | - | 57 | -
O=C(COC(=O)c1ccc(O)cc1)Nc1ccc(Cl)cc1 | - | - | . | 41 | - | -
CSc1ccc(NC(=O)C2(C)CCN2C(=O)c2cc(C)n(C)n2)cc1 (configuration not stated) | - | . | . | - | . | .
C#Cc1ccc([C@H]2C=C(C(=O)N3CCN(Cc4ccc5c(c4)OCO5)CC3)O[C@@H](OCC)[C@@H]2CCCO)cc1 | - | - | - | - | - | -
CC(=O)c1cn(CC(=O)NCC2CCCO2)c2ccccc12 (configuration not stated) | - | - | -4.8 | - | - | -
O=C(NCCO)c1c(O)c2cccc3c2n(c1=O)CC3 | - | - | - | - | 56 | -
CCOC(=O)CC(NC(=O)Cn1nnc(-c2ccccc2Cl)n1)c1ccc(OC)cc1 (configuration not stated) | - | - | - | 45.8 | - | -
Cc1cc(C)cc(NC(=O)c2ccc(CN3CCc4ccccc4C3)cc2)c1 | - | - | - | - | - | -
Clc1ccc(SCCOCCN2CCc3ccccc3C2)cc1 | - | - | - | 38 | - | -
Cc1ccc(CNCc2cc(Cl)ccc2O)cc1 | - | - | - | 38 | - | -
NC(=O)c1ccsc1NC(=O)COC(=O)c1c(F)cccc1Cl | - | . | - | - | - | -
CC(=O)c1cccc(Nc2cc(C)nc3c(C)cccc23)c1 | - | - | - | - | 109 | -
CCOC(=O)c1ccc(N2C(=O)C=CC2=O)cc1 | . | 25 | - | . | - | -
COc1cc2c(cc1OC)-c1cc(Nc3ccc(C(=O)O)cc3)nc(=O)n1CC2 | - | - | - | - | 117 | -
CCC1CCc2sc(C(=O)N(C)CC(=O)Nc3ccc(N4CCOCC4)cc3)cc2C1 (configuration not stated) | - | - | - | - | - | -
Cc1cccc(NC(=O)c2ccc3nccnc3c2)c1C | - | - | - | - | - | -
SMILES | TAAR1 antag | TMEM16A inh | TMEM16A act | TAAR1 agonist | CRFR2-BP antag | CRFBP-R2 agonist
N/C(=N/O)c1ccccc1N1CCC(Cc2ccccc2)CC1 | - | 25 | - | - | - | -
CCCOc1ccc(-c2nn(-c3ccccc3)cc2/C=C2\SC(=S)N(C3CCS(=O)(=O)C3)C2=O)cc1 (configuration not stated) | - | - | - | - | - | -
CNc1nc(N(C)C)nc(N(C)C)n1 | - | - | - | - | - | 72
COc1ccc(-c2nc(C#N)c(NCc3ccccc3Cl)o2)cc1OC | - | - | - | - | - | -
COc1ccc(N2CCN(C(=O)c3ccccc3NC(=O)c3ccccc3)CC2)cc1 | - | - | - | - | - | -
c1ccc(CCn2nnnc2CN2CCCc3ccccc32)cc1 | - | - | - | - | - | 68
Cc1cccn2c(=O)nc(SCC(=O)Nc3ccc4c(c3)OCCO4)nc12 | - | - | - | - | - | -
CCN(CC(=O)Nc1c(F)cccc1F)C(=O)c1ccc2c(=O)n3c(nc2c1)CCC3 | - | . | - | - | 104 | -
Cc1ccc(NS(=O)(=O)c2cc([N+](=O)[O-])ccc2NNC(=S)Nc2cc(C)ccc2C)c(C)c1 | - | 100 | - | - | - | -
COC(=O)[C@@H]1CCCN1C(=O)CCc1nnc(CCC2CCCCC2)o1 | - | - | - | - | - | -
O=C(NCc1ccncc1)Nc1cccc(Cl)c1 | - | - | - | - | - | -
S=C(NC1CC2CCC1C2)N1CCN(c2cccc(Cl)c2)CC1 (configuration not stated) | - | - | - | - | - | -
O=C(NNc1c2ccccc2nc2ccccc12)c1ccc(O)cc1O | 61 | - | - | - | - | -
Cc1sc(NC(=O)c2sc3nc4c(C)cccc4cc3c2N)c(C#N)c1C | - | - | - | - | - | 88.3
COc1ccc(C(=O)C2CCCN(C(=O)c3ccc4cc[nH]c4c3)C2)c(C)c1 (configuration not stated) | - | - | -12.7 | - | - | -
Cc1cc(C)cc(NC(=O)c2ccc(CSc3nnnn3C)cc2)c1 | 66.1 | - | - | - | - | -
COc1ccc(Cl)cc1NC(=S)NCCC(c1ccccc1)c1ccccc1 | - | - | - | - | - | -
CCCN1C(=O)c2cccc3c(N4CCCCC4)ccc(c23)C1=O | - | - | - | - | - | 206
Cc1ccc(C(C)C)c(OCCN)c1 | - | - | - | 37.9 | - | -
CCN(CC)c1ccc2cc(-c3nc(-c4cc5ccccc5oc4=O)cs3)c(=O)oc2c1 | - | . | - | - | - | 195
COc1cnn(C(C)(C)C)c(=O)c1Cl | - | - | - | - | - | -
S=C(NCCC(c1ccccc1)c1ccccc1)Nc1ccccc1Cl | 50.0 | - | - | - | - | -
Nc1nc2ccc([N+](=O)[O-])cc2[nH]1 | - | - | - | - | - | -
CC(=O)OCC(=O)[C@H]1CC[C@H]2[C@@H]3CCC4=CC(=O)CC[C@]4(C)[C@H]3CC[C@]12C | - | - | -5.76 | - | - | -
CC(=O)c1cccc(NC(=O)Nc2ccccc2)c1 | - | - | - | - | - | -
